Source: PubChem BioAssay
Rows were chosen to be rich in hits. Some 9.4% of all compounds tested hit in one or more screens of this group.
CSC inhib – cancer stem cell viability inhibitors, primary screen, luminescence. cancer stem cell-like cells viability. inhibition, % at 7.5 µM. 1.1% of 300,000 active; in the data active = inhibition above about 75%; inconclusive = no clear call, values can overlap the other calls; tested in HMLE shEcad cells
T cruzi repl – inhibitors of intracellular T. cruzi growth, primary screen, luminescence, NIH3T3 host cells | inhibition, % (test concentration not listed) | 1.4% of 300,000 active | T. cruzi beta-gal in NIH3T3, 90 h;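 active = mean inhibition across valid replicates above about 55%, limit read from the data; inconclusive = mean below that limit but half or more replicates reach it; inactive = mean below it, under half of replicates reach it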;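 also: signal also drops with host cell toxicity which is not excluded here; higher percent means less beta-gal luminescence so fewer parasites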
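Material: NIH/3T3 host cells with β-galactosidase reporter T. cruzi; Input: 5,000 host fibroblasts per well; Medium: DMEM, 2% fetal bovine serum; Compound: 50 nL DMSO compound solution per well; Schedule: 3 h host attachment, then at least 90 h co-culture; Detection: luminescent β-galactosidase signal after 60 min lysis.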
SKKanGAS inh – S. pyogenes SKKanGAS growth inhibitors in kanamycin, primary screen, streptokinase expression inhibitor project, SKKanGAS strain, BacTiter-Glo luminescence. AID 1662, 2009. 6 h. 1.3% of 300,000 active. inhibition, % at 7.5 µM;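 active = mean replicate score, as percent of positive control median, at least 50; inconclusive = mean below 50 but one replicate at or above 50; inactive = mean and every replicate below 50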;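 also: strain carries kanamycin resistance gene driven by streptokinase promoter and grows in 40 µg/ml kanamycin; loss of luminescence reflects streptokinase promoter inhibition or plain growth inhibition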
L major viab – Leishmania major promastigote growth inhibition, primary screen; Leishmania major promastigotes, resazurin fluorescence viability; inhibition, % at 10 µM; 9% of 200,000 active; AID 1063, 2008; in the data active = inhibition above about 50%;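 also: promastigotes grown with compound for 44 hours at 28 °C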
Beta cell apopt – inhibitors of cytokine-induced beta cell apoptosis, primary screen, luminescence; INS-1E cytokine-induced death, ATP luminescence, 48 h; percent of positive-control rescue, neutral wells zero; protection from apoptosis, % (concentration not given with the values); 0.8% of 300,000 active; AID 435005, 2010;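 active = Every replicate reaches about 75%, or at least half do and their mean reaches it too, limit read from the data; inconclusive = At least half of replicates reach the limit but their mean does not; inactive = Under half of replicates reach the limit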;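 also: higher means more ATP so stronger rescue from cytokine killing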
Mdm2 MdmX PPI – inhibitors of human Mdm2-MdmX association, primary screen, cell-based, luminescence, split luciferase, SaOS-2, uHTS; Protein Mdm4 (Homo sapiens) + E3 ubiquitin-protein ligase Mdm2 (Homo sapiens), …; SaOS-2 split-luciferase Mdm2/MdmX complementation; inhibition, % at 8 µM; 3% of 330,000 active; AID 485346, 2010;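 active = inhibition of at least 50% at 8 µM in the primary screen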
Target sequence (O15151 whole entry, looked up): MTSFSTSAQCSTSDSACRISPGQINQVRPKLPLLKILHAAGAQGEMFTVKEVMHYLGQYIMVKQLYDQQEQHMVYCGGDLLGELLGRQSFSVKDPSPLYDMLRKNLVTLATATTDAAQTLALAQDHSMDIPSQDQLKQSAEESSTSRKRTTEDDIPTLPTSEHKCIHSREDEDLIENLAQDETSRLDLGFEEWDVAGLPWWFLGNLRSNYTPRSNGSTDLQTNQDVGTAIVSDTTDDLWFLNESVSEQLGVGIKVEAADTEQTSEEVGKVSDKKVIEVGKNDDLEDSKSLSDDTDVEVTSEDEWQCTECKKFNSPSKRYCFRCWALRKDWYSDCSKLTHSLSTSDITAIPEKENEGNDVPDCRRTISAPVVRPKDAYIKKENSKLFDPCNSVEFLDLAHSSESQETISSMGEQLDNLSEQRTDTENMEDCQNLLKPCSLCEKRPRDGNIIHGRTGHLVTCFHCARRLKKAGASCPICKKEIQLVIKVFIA
Target sequence (Q00987 whole entry, looked up): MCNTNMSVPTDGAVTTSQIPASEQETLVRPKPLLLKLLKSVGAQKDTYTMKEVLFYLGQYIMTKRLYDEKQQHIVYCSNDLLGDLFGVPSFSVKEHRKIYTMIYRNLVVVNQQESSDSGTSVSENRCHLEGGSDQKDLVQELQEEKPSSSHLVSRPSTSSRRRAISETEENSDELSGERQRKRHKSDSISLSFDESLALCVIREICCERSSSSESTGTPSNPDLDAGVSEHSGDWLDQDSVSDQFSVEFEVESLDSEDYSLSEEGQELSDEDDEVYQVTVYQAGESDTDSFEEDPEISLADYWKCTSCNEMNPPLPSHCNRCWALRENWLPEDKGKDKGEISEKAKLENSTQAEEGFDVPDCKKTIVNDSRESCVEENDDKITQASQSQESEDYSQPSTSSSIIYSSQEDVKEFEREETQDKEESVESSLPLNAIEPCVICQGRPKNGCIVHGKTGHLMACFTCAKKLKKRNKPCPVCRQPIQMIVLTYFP
L major 1uM – Leishmania major promastigote growth inhibition, confirmation, 1 µM repeat of primary hits; shares compounds with L major viab; AID 1258, 2008; inhibition, % at 1 µM; L. major promastigote growth, resazurin fluorescence, 48 h; 13% of 1,100 active;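 active = inhibition above about 50% in both repeat tests, limit read from the data; inconclusive = one repeat under the set limit, the other over it; inactive = both repeats under the set limit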
Each line names hits and unclear results; the compound was inactive in the other large screens (follow-up assays come after a bar, where shown).

CCOC(=O)c1oc2ccc(CNC(C)(C)C)c(Cl)c2c1C	L major viab 99.0 | L major 1uM inactive
CCOCCCN(C)C1CCN(C(=O)c2oc3ccccc3c2NC(=O)c2ccc([N+](=O)[O-])cc2)CC1	none (no result: L major viab)
CNC(=O)/C=C1\NC(C)(C)Cc2c1ccc1ccccc21	L major viab 54 | L major 1uM inactive
COc1ccc(/C=N/N=C2/SCC(=O)N2Cc2ccccc2)cc1	none (no result: L major viab)
CCC(=O)Nc1ccc(Cl)c(-c2nc3ncccc3o2)c1	none (no result: L major viab, Beta cell apopt)
CN(c1ccc(O)cc1)c1nc(-c2ccccc2)cs1	L major viab 88.7 (no result: T cruzi repl, SKKanGAS inh, Mdm2 MdmX PPI) | L major 1uM inactive
Nc1ccc(C(=O)c2cccs2)cc1[N+](=O)[O-]	none
OC(CC1CC12c1ccccc1-c1ncccc12)(c1ccccc1)c1ccccc1 (stereo not given)	L major viab 69 | L major 1uM inactive
Cc1ccc(S(=O)(=O)N(C)CC(=O)NCCCn2ccnc2)cc1	none (no result: L major viab, Beta cell apopt)
CCCCCCCCn1cnc2c(N)c(C)c(C)cc21	L major viab 91 (no result: CSC inhib) | L major 1uM inactive
Cc1ccc(O)c(Nc2ncnc3ccc([N+](=O)[O-])cc23)c1	none (no result: L major viab)
COc1cccc(C(=O)N(Cc2ccc3c(c2)OCO3)Cc2nc3ccccc3c(=O)[nH]2)c1	L major viab 81.6 | L major 1uM inactive
Nc1ccc2nn(-c3ccccc3)nc2c1	L major viab 80.9 (no result: CSC inhib, T cruzi repl, SKKanGAS inh, Beta cell apopt) | L major 1uM inactive
O=[N+]([O-])c1cc(Cl)cc(C2=NCCN2)c1	L major viab 52 | L major 1uM inactive
CCn1cc(C(=O)N[C@H](C)c2ccccc2)c(=O)c2cc(F)c(N3CCN(C)CC3)cc21	CSC inhib 75.5, L major viab 85.4 | L major 1uM inactive
COc1ccc(C(=O)NC(=S)Nc2cc3oc4ccccc4c3cc2OC)cc1	none
Cc1cc(NS(=O)(=O)c2ccc(NC(=O)COc3ccccc3C(C)(C)C)cc2)no1	none (no result: L major viab, Beta cell apopt)
O=C1CC(c2ccc(Br)cc2)NC(c2ccc(Br)cc2)C1c1ccccc1 (stereo not given)	L major viab 89.7 | L major 1uM inactive
COc1cc(CO)ccc1Oc1nc2ccccc2n2cnnc12	none (no result: L major viab, Beta cell apopt)
c1ccc(Cn2nc(-c3ccccc3)nc2-c2ccccc2)cc1	L major viab 93.5 | L major 1uM inactive
COc1ccc(N(CC(=O)Nc2cccc(N(C)S(C)(=O)=O)c2)S(=O)(=O)c2ccccc2)cc1Cl	L major viab 56 | L major 1uM inactive
COC(=O)C(Cc1cnc(Cl)s1)(C(=O)OC)c1ccc([N+](=O)[O-])cc1[N+](=O)[O-]	T cruzi repl 56.7, L major viab 63.2 | L major 1uM inactive
CCOc1ccc(NC(=O)CCCN2C(=O)C(c3ccccc3)Oc3cccnc32)cc1 (stereo not given)	none (no result: L major viab)
Cc1ccc2cc(C)c(Sc3nnnn3-c3ccccc3)nc2c1	L major viab 60 (no result: Mdm2 MdmX PPI) | L major 1uM inactive
CCOC(=O)C1CCN(c2c(NCCC(C)C)c(=O)c2=O)CC1	none (no result: L major viab)
c1ccc2c(c1)nc(N1CCOCC1)c1c3ccccc3[nH]c21	L major viab 53 | L major 1uM inactive
CN(C)c1cc[n+](Cc2c(Cl)cccc2Cl)cc1	L major viab 84, Beta cell apopt 97 | L major 1uM inactive
COc1cc(CNCc2ccc(Br)cc2)cc(OC)c1	none (no result: L major viab)
COc1ccc(NC(=O)N2CCN(C(=O)C3CCCO3)CC2)cc1 (stereo not given)	none (no result: L major viab)
COc1ccccc1NC(=O)COC(=O)c1ccc([N+](=O)[O-])s1	none
CCOc1ccc(S(=O)(=O)n2cnc(C)c2)cc1	none (no result: L major viab)
CC(C)c1nccn1S(=O)(=O)c1cccc([N+](=O)[O-])c1	L major viab 52.4 (no result: T cruzi repl, SKKanGAS inh, Mdm2 MdmX PPI) | L major 1uM inactive
CCOc1ccc(-n2c(SCC(N)=O)nc3c([nH]c4ccccc43)c2=O)cc1	L major viab 68.2 (no result: CSC inhib, Beta cell apopt) | L major 1uM inactive
COc1ccc(CNC(=O)[C@H](Cc2c[nH]c3ccccc23)NC(=O)[C@@H]2Cc3ccccc3CN2)cc1	none (no result: L major viab)
CC1CN(S(=O)(=O)c2ccc(C(=O)Nc3nnc(-c4ccco4)o3)cc2)CC(C)O1 (stereo not given)	none
CCSC1=N/C(=C\c2cccc(F)c2)C(=O)S1	L major viab 60 | L major 1uM inactive
O=C(NC(=S)Nc1cccnc1)c1cccs1	none (no result: CSC inhib)
COc1ccc(OC)c(CNC(=O)C2CCC(=O)N(CCCN3CCCC3=O)C2)c1 (stereo not given)	none (no result: L major viab)
Cc1ccc(C)c(N2CCN(c3cnn(-c4nc5ccccc5s4)c(=O)c3Cl)CC2)c1	none
CC(=O)c1c(C)nc2cc(Cl)ccc2c1N	L major viab 50 | L major 1uM inactive
Cc1cc(=O)oc2cc(O)c(N=Nc3ccccc3)cc12	none (no result: L major viab)
Cc1nc([N+](=O)[O-])nn1C12CC3CC(CC(Cl)(C3)C1)C2	L major viab 88 | L major 1uM 53
CCOP(=O)(c1ccccc1)c1nc(-c2ccccc2C)oc1N1CCCCC1 (stereo not given)	L major viab 50 | L major 1uM inactive
CCC1CCCCN1CC(O)Cn1c2ccccc2n2c(=O)cc(C)c(C#N)c12 (stereo not given)	L major viab 81 | L major 1uM inactive
N/N=C(\c1ccccc1)C12CN3CN(CN(C3)C1)C2	L major viab 52 | L major 1uM inactive
O=C1CN(c2ccc(Cl)cc2)C2(CCCCC2)S1	L major viab 66.5 | L major 1uM inactive
Cc1cccc(Cl)c1NC(=O)N1CCCN(c2ncccc2[N+](=O)[O-])CC1	none (no result: L major viab)
COc1ccccc1CCC(=O)Nc1ccc(S(=O)(=O)Nc2nccs2)cc1	none (no result: L major viab)
CCN1CCN(C(=O)C2CCCN(S(=O)(=O)c3cccc4nsnc34)C2)CC1 (stereo not given)	none (no result: L major viab)
COc1ccc(C2CC(=O)C=C(NCc3ccccc3)C2)cc1 (stereo not given)	none (no result: L major viab)
Cc1oc(-c2ccc(Cl)cc2)nc1CN1CCC(C(=O)NCCCN2CCCC2=O)CC1	none
C[C@@H]1CCC[C@@]2(O[C@H](CCO)C[C@H](O)[C@H]2O)O1	none (no result: L major viab)
COc1cc2c(cc1OC)CN(C(=O)CN1CCN(S(=O)(=O)c3ccccc3)CC1)CC2	none (no result: L major viab)
COc1ccccc1NC(=O)N(Cc1ccc2c(c1)OCO2)Cc1nc2ccccc2c(=O)[nH]1	none (no result: CSC inhib)
COc1ccc(NC(=O)c2cccc(N3C(=O)NC4CC3(C)Oc3ccccc34)c2)cc1 (stereo not given)	L major viab 99.9 | L major 1uM inactive
CCCOc1ccc(C(=O)NNC(=S)NC(=O)c2cc(-c3ccccc3)nc3ccccc23)cc1	none
C/C(CCN1CCCCc2nc(C)c(C)cc21)=N\O[C@@H](C)CN1CCCCc2nc(C)c(C)cc21	L major viab 68 | L major 1uM inactive
